Source: ChEMBL document CHEMBL1138950, “Benzimidazole derivatives bearing substituted biphenyls as hepatitis C virus NS5B RNA-dependent RNA polymerase inhibitors: structure-activity relationship studies and identification of a potent and highly selective inhibitor JTK-109” (J Med Chem, 2006)

Assays:
[1] = Distribution coefficient, log D at pH 7.2; type: physicochemical; conditions: octanol/water
[2] = Apparent permeability in Caco-2 cells; type: ADME, cell-based; conditions: human
[3] = molecular target: RNA-directed RNA polymerase (Hepacivirus hominis, UniProt O39930); test: Inhibition of HCV 1b BK six His-tagged C-terminal truncated 544 amino acid NS5B RNA dependent RNA polymerase; set-up: species or system Hepatitis C virus subtype 1b
Chain of RNA-directed RNA polymerase (O39930 whole entry, the tested form may be a part): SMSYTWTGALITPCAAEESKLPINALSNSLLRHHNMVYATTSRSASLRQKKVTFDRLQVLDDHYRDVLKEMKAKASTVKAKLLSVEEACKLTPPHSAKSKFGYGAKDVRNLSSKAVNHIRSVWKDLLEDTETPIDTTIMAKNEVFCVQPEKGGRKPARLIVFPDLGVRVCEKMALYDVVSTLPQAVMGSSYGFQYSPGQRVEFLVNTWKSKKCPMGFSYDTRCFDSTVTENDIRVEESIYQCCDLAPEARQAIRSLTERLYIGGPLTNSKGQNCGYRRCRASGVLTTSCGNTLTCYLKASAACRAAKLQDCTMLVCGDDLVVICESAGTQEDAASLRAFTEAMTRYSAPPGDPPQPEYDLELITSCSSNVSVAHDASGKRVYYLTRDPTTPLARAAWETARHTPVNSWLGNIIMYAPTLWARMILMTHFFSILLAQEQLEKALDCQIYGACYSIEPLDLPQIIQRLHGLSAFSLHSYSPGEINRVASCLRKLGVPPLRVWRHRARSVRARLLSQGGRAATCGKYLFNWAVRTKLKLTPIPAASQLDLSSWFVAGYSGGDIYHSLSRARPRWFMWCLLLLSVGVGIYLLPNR
Summary of the method: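 HCV genotype 1b (BK) NS5B lacking 47 C-terminal residues, His6-tagged, E. coli-expressed; 7 nM enzyme with 5 µg HCV 3′X RNA template-primer, 50 µM each ATP/GTP/CTP, 2 µM UTP plus [3H]-UTP; pH 7.5 Tris, 5 mM MgCl2. Compounds in DMSO (5% final). 60 min at 25 °C; TCA-precipitable radioactivity read. Triplicate, mean of three experiments.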

[4] = test system: Hepatitis C virus; test: Inhibition of HCV subgenomic RNA replication in Huh5-2 cells after 48 hrs by replicon assay; type: functional, organism-based, Hepacivirus hominis; conditions: Huh-5-2, 48 h
Summary of the method: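 Huh-5-2 cells (Huh-7-derived, genotype 1b subgenomic replicon with luciferase reporter) seeded at 5 × 10^3 per well in DMEM with 10% FBS, 37 °C, 5% CO2; compounds added next day, 48 h exposure; luciferase activity read. EC50 is the concentration reducing replication by 50%. Triplicate, mean of three experiments.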

[5] = test system: Huh-5-2; test: Viability of Huh5-2 cells by MTT assay; type: functional; conditions: Homo sapiens
[6] = test system: Hepatitis C virus; test: Inhibition of HCV subgenomic RNA replication in Huh5-2 cells at 10 uM after 48 hrs by replicon assay; type: functional, Hepacivirus hominis; conditions: Huh-5-2, 48 h
[7] = Therapeutic index, CC50 for viability of Huh5-2 cells/EC50 for inhibition of HCV subgenomic RNA replication; type: cell-based, Huh-5-2; conditions: human, read-out: Ratio CC50/EC50
[8] = Plasma concentration in rat at 30 mg/kg, po after 1 hr; type: ADME, organism-based; set-up: dose 30 mg/kg, route oral
Summary of the method: (§1)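 Rats dosed orally at 30 mg/kg; plasma sampled at 1 and 2 h; n = 2 or 3.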

[9] = Plasma concentration in rat at 30 mg/kg, po after 2 hrs; type: ADME, organism-based; set-up: dose 30 mg/kg, route oral; summary of the method: as §1

logD [1]	Papp [2]	IC50 [3]	EC50 [4]	concentration at 1 h [8]	concentration at 2 h [9]	SMILES	CC50 [5]	inhibition at 10 µM [6]	selectivity ratio [7]
3.26	23.4 ×10⁻⁶ cm/s	0.058 µM	> 10 µM			O=C(O)c1ccc(-c2ccc(Cl)cc2COc2ccc(-c3nc4cc(C(=O)O)ccc4n3C3CCCCC3)cc2)cc1	> 50 µM		
		0.58 µM	> 10 µM			Cc1nc(COc2ccc(-c3nc4cc(C(=O)O)ccc4n3C3CCCCC3)cc2)c(-c2ccc(Cl)cc2)o1	39 µM	30%	
		0.014 µM	0.28 µM	1100 nM	500 nM	O=C(O)c1ccc2c(c1)nc(-c1ccc(OCc3cc(C(=O)N4CCOCC4)ccc3-c3ccc(Cl)cc3)cc1F)n2C1CCCCC1	25 µM		89
		0.021 µM	0.38 µM	1300 nM	600 nM	CCCNC(=O)c1ccc(-c2ccc(Cl)cc2)c(COc2ccc(-c3nc4cc(C(=O)O)ccc4n3C3CCCCC3)c(F)c2)c1	24 µM		63
